Compounds with a hit are over-represented: about 3.7% of the library has one in this group of screens.
KCNQ1 block – inhibitors of human KCNQ1 channel, primary screen, cell-based, thallium flux, high-throughput | 310,000 compounds, 1.3% hits | CHO-K1 KCNQ1, FluxOR thallium flux fluorescence; stronger effect = higher value | AID 2642, 2010 | B-score at 10 µM | Potassium voltage-gated channel subfamily KQT member 1 (Homo sapiens), P51787;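 active means compounds whose thallium flux B-score, printed positive for inhibition, exceeds three library SD while starting fluorescence stays within three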;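 further: channel opened by potassium depolarization with thallium stimulus after 20 min compound exposure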
KCNK9 inh – KCNK9 potassium channel inhibitors, primary screen, HEK293 cells, thallium flux | Potassium channel subfamily K member 9 (Homo sapiens), Q9NPC2 | FluxOR thallium flux fluorescence; stronger effect = lower value | B-score at 10 µM | 310,000 compounds, 1.2% hits;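 active means ratio B-score over 3 SD below the library mean, with starting fluorescence within 5 SD of its mean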;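 further: negative B-score means less thallium flux so channel inhibition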
Target sequence (Q9NPC2 whole entry, looked up): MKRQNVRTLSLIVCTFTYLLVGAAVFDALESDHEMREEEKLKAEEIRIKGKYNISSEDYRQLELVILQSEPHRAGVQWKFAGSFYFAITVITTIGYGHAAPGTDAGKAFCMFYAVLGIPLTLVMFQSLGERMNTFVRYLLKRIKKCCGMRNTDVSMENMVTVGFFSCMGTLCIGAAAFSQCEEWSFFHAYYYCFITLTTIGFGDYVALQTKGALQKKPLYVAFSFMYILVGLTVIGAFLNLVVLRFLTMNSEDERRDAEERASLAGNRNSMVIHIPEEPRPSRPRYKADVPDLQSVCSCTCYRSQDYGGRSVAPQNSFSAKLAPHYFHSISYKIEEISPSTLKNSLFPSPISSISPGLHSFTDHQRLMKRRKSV
KCNQ1 pot – potentiators or activators of KCNQ1 channel, primary screen, cell-based, thallium flux, high-throughput; Potassium voltage-gated channel subfamily KQT member 1 (Homo sapiens), P51787; CHO-K1 KCNQ1, thallium flux FluxOR fluorescence; stronger effect = higher value; B-score at 10 µM; 310,000 compounds, 0.35% hits;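 active means fluorescence ratio B-score, a plate-corrected score, at least three library SD, with initial intensity B-score within 5 SD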
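Assay system: CHO-K1 cells stably expressing KCNQ1. Medium: assay buffer for compound exposure, DMSO matched across wells. Timing: 37 °C overnight plating, 90-min dark dye load, 20-min compound pretreatment. Signal: kinetic FluxOR fluorescence, 10 s baseline plus 110 s post-stimulus.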
hERG rescue – hERG rescue from dofetilide block, primary screen, cell-based, CHO-hERG, FluxOR thallium flux, dofetilide IC70 | Voltage-gated inwardly rectifying potassium channel KCNH2 (Homo sapiens), Q12809 | dofetilide IC70 present | activation (rescue from dofetilide block), less the hit threshold, % at 10 µM | 310,000 compounds, 0.51% hits;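 active means activation above the mean of controls blocked by dofetilide plus 5 SD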;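 further: thallium influx through hERG after potassium depolarization seen as dye fluorescence rise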
Kir21 inh – inhibitors of mouse Kir2.1 inward-rectifier potassium channel; Inward rectifier potassium channel 2 (Mus musculus), P35561; B-score at 10 µM; HEK293-Kir2.1, FluxOR thallium flux fluorescence; stronger effect = lower value; 310,000 compounds, 0.85% hits;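 active means fluorescence ratio B-score at or below minus 3 SD of library scores, with starting-brightness B-score within 2 SD, cut at about -4.2 in these data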;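 further: channel flux triggered by added potassium and thallium sulfate stimulus; B-score of peak minus minimum fluorescence over baseline after thallium stimulus; more negative B-score means stronger Kir2.1 block with less thallium influx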
Target sequence (P35561 whole entry, looked up): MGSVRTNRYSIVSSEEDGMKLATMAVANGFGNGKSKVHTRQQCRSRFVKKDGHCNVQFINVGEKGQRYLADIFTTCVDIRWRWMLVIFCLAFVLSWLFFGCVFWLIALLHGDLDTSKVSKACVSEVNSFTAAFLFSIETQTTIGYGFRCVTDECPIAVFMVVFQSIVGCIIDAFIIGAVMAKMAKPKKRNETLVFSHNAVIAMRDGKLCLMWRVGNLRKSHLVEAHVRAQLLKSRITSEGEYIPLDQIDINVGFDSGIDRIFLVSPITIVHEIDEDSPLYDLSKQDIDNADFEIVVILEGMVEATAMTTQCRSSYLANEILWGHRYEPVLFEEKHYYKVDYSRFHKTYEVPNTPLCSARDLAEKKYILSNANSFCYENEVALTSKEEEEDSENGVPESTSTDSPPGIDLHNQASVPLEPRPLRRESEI
KCNK3 inh – human KCNK3 channel inhibitors, primary screen, CHO cells, FluxOR thallium flux, B-score; Potassium channel subfamily K member 3 (Homo sapiens), O14649; FluxOR fluorescence; stronger effect = lower value; B-score at 10 µM; 340,000 compounds, 0.84% hits;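 active means B-score under library mean minus 4 SD, starting fluorescence ratio at most library mean plus 5 SD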;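 further: more negative B-score means stronger inhibition of thallium flux through KCNK3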
KCNK9 inh conf – KCNK9 potassium channel inhibitors, confirmation, HEK293 cells, thallium flux, duplicate; shares compounds with KCNK9 inh; FluxOR thallium flux fluorescence; inhibition, % at 10 µM; 4,900 compounds, 43% hits; AID 492992, 2010;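 active means thallium signal inhibited by more than 5 SD of the compound-free buffer control wells, on both duplicate plates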
Kir21 sel – mouse Kir2.1 channel inhibition, confirmation, selectivity assay for KCNK9 modulator project, cell-based, HEK293, thallium flux | shares compounds with KCNK9 inh | Kir2.1 cells, FluxOR thallium flux fluorescence | inhibition, % at 10 µM | 4,900 compounds, 4% hits | AID 492993, 2010;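 active means thallium signal drop more than 5 SD beyond the mean of the no-compound control wells, seen in both duplicate plates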;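 further: signal is fluorescence rise after thallium addition divided by baseline fluorescence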
HEK293 Tl ctr – thallium flux in non-induced HEK293 cells, confirmation, counter-screen for KCNK9 inhibitor project, cell-based, second counter screen, non-induced KCNK9-HEK293 | shares compounds with KCNK9 inh | FluxOR thallium flux | inhibition, % at 10 µM | 4,900 compounds, 40% hits | AID 492997, 2010;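 active means thallium signal drop beyond 5 SD of the untreated control mean, on both duplicate plates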
A number is an active result; 0 = inactive; - = not tested or not shown.

SMILES | KCNQ1 block | KCNK9 inh | KCNQ1 pot | hERG rescue | Kir21 inh | KCNK3 inh | KCNK9 inh conf | Kir21 sel | HEK293 Tl ctr
O=C(c1cc(F)ccc1F)C1CCCN(Cc2ccc3nonc3c2)C1 (centres undefined) | 0 | 0 | 0 | 0 | 0 | 0 | 0 | 0 | 0
Cc1cccc(C2=NCC(=O)N(CC(=O)NCc3ccco3)c3sc4c(c32)CCCC4)c1 | 0 | -11 | 0 | 0 | 0 | 0 | 41% | 0 | 30%
O=C(Nc1nccs1)c1c(O)c2c(n(Cc3ccco3)c1=O)CCCC2 | 6 | -8.2 | 0 | 0 | 0 | 0 | 44% | 0 | 36%
O=C(c1cccc(Cl)c1)C1CCCN(Cc2ccon2)C1 (centres undefined) | 0 | 0 | 0 | 0 | 0 | 0 | - | - | -
S=P(NCCSCc1ccccc1)(N1CC1)N1CC1 | - | - | - | - | - | 0 | - | - | -
CCOP(=O)(Nc1ccc2c(c1)C(=NNC(N)=S)c1ccccc1-2)OCC | - | - | - | - | - | 0 | - | - | -
COc1ccc(C(=O)C2CCCN(Cc3ccon3)C2)c(OC)c1 (centres undefined) | 0 | 0 | 0 | 0 | 0 | 0 | - | - | -
CC1CC(C)OP(=O)(OCCC#N)O1 (centres undefined) | - | - | - | - | - | 0 | - | - | -
COC(=O)C1=C(c2ccc(F)cc2OCc2ccccc2)C[C@@H]2CC[C@H]1N2C(=O)NCCCOC(C)C | - | - | - | - | - | 0 | - | - | -
CC(CN1CCOCC1)C(C#N)(c1ccccc1)c1ccccc1 (centres undefined) | - | - | - | - | - | 0 | - | - | -
CC(C)Oc1cccc(C(=O)C2CCCN(Cc3ccon3)C2)c1 (centres undefined) | 0 | 0 | 0 | 0 | 0 | 0 | - | - | -
CCOc1ccc(-c2c(C)n(-c3ccc(OCC)cc3)c3[n+]2CCCCC3)cc1 | 9 | -10 | 0 | 0 | -10 | 0 | 44% | 33% | 0
COc1ccc(CN2CCCC(C(=O)c3ccccc3SC)C2)cc1O (centres undefined) | 0 | 0 | 0 | 0 | 0 | 0 | - | - | -
CC[C@H]1C2C[C@H]3[C@@H]4N(C)c5ccccc5C45C[C@H](C2[C@H]5O)N3[C@@H]1O (some centres undefined) | - | - | - | - | - | 0 | - | - | -
COc1cccc(NP(=O)(Oc2ccccc2Cl)Oc2ccccc2Cl)c1 | 0 | -10 | 0 | 0 | 0 | 0 | 38% | 0 | 38%
O=[N+]([O-])c1[nH]cnc1Br | - | - | - | - | - | 0 | - | - | -
CCCCCCn1c(=O)c(C(=O)Nc2c(C)n(C)n(-c3ccccc3)c2=O)c(O)c2ccccc21 | 0 | 0 | 0 | 0 | 0 | 0 | 0 | 0 | 0
C[C@]12CCC(=O)C[C@H]1CC[C@@H]1[C@@H]2CC[C@]2(C)C(=O)CC[C@@H]12 | - | - | - | - | - | 0 | - | - | -
COc1ccc(CCNCc2ccc(Br)cc2)cc1OC | 0 | 0 | 0 | 0 | 0 | 0 | - | - | -
Cc1nn(Cc2ccccc2Cl)c(Cl)c1C(=O)OCC(=O)NC(=O)NC1CCCCC1 | 0 | 0 | 0 | 0 | 0 | 0 | 0 | 0 | 0
O=C1Nc2ccccc2/C1=C/c1cnc[nH]1 | 0 | 0 | 0 | 0 | 0 | 0 | - | - | -
Cc1ccc(CN2CCC3CCC(C3)C2)c(O)c1 (centres undefined) | - | - | - | - | - | 0 | - | - | -
COc1ccccc1CN1CCN(C(=O)COc2cccc(C)c2)CC1 | 0 | 0 | 0 | 0 | 0 | 0 | - | - | -
CC(C)(C)NC(=O)NC(=O)CN1CC=C(c2ccccc2)CC1 | 0 | 0 | 0 | 0 | 0 | 0 | 0 | 0 | 0
COc1ccc(CN2CCCC(C(=O)c3ccc(Cl)cc3)C2)c(OC)c1 (centres undefined) | 0 | 0 | 0 | 0 | -5.2 | 0 | 0 | 0 | 0
SMILES | KCNQ1 block | KCNK9 inh | KCNQ1 pot | hERG rescue | Kir21 inh | KCNK3 inh | KCNK9 inh conf | Kir21 sel | HEK293 Tl ctr
COc1cccc(C(=O)C2CCCN(Cc3cccc4c3OCO4)C2)c1 (centres undefined) | 0 | 0 | 0 | 0 | 0 | 0 | 0 | 0 | 0
N#CC1c2ccccc2-n2nncc2CN1C(=O)CCc1ccccc1 (centres undefined) | - | - | - | - | - | 0 | - | - | -
Nc1ncc([N+](=O)[O-])s1 | - | - | - | - | - | 0 | - | - | -
O=C(O)c1cccc2c1NC(c1cccc([N+](=O)[O-])c1)C1CC(Sc3ccccc3[N+](=O)[O-])C(Cl)C21 (centres undefined) | 0 | 0 | 16 | 0 | 0 | 0 | 0 | 0 | 0
Clc1ccc(Cn2ccnc2)cn1 | 0 | 0 | 0 | 0 | 0 | 0 | - | - | -
O=C(c1ccc2c(c1)N(Cc1ccc(F)cc1)CCS2)N1CCC2(CC1)OCCO2 | 0 | 0 | 0 | 0 | 0 | 0 | 0 | 0 | 0
CCC1C(c2cc(OC)c(OC)c(OC)c2)c2cc3c(cc2OC1N1CCCC1)OCO3 (centres undefined) | - | - | - | - | - | 0 | - | - | -
CC(=O)c1ccc(NC2=NCCCS2)cc1 | 0 | 0 | 0 | 0 | 0 | 0 | - | - | -
COc1ccccc1CN1CCN(C(=O)COc2ccc3ccccc3c2)CC1 | 0 | 0 | 0 | 0 | 0 | 0 | 0 | 33.0% | 0
CC(=O)OC1C=CC2[C@H]3Cc4ccc(O)c5c4[C@@]2(CCN3C)C1O5 (some centres undefined) | - | - | - | - | - | 0 | - | - | -
COCc1ccc(CN2CCCC(C(=O)c3sccc3C)C2)o1 (centres undefined) | 0 | 0 | 0 | 0 | 0 | 0 | 0 | 0 | 0
COc1cccc(C(=O)C2CCCN(Cc3ccc4nonc4c3)C2)c1 (centres undefined) | 0 | 0 | 0 | 0 | 0 | 0 | 0 | 0 | 0
CCCCn1c(=O)c(C=Nc2ccc(Cl)cc2)c(O)n(Cc2ccco2)c1=O | 0 | 0 | 0 | 0 | 0 | 0 | 0 | 0 | 0

Screening results from PubChem BioAssay.
